# High-throughput results: PubChem, several laboratories
# Compounds with a hit are over-represented: about 1.3% of the library has one in this group of screens.
# procasp7 counter – counter-screen for procaspase-3 activators: activators of human procaspase-7; P55210; recombinant procaspase-7, Ac-DEVD-pNA absorbance 405 nm; D23A/D198A/D206A triple mutant, cannot self-cleave; scale: DMSO 0, 5 µM enzyme 100; activation, % at 8.5 µM; hit rate 0.093% among 330,000; AID 463210;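 active means percent activation above the screen-wide mean plus 3 SD, cut at about 25% in these data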
#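 Assay system: Uncleavable procaspase-7 mutant enzyme; Input: 2 µM procaspase-7 mutant as dispensed; Also added: DEVD-pNA substrate; Medium: Zinc-free HEPES pH 7.4 with 300 mM NaCl, 0.01% Triton X-100; Timing: 1 h compound preincubation, 2 h substrate cleavage, 25 °C; Measured by: Epi-absorbance of released pNA at 405 nm, two timepoints.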
# Lipid droplet – hepatic lipid droplet formation modulation; inhibition, % at 6.5 µM; hit rate 0.4% among 240,000; AML12 mouse hepatocytes, oleate lipid droplets, BODIPY imaging;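 active means lipid droplet intensity inhibited by at least 50%, with more than 500 cells counted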
#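 Material – AML12 mouse liver cells · Also added – oleate loading, 100 µM · Compound dosing – 6.5 µM single-point dosing · Times – overnight treatment with compound plus oleate · Measured by – fluorescence imaging, 20x objective, two fields per well · Read-out – percent inhibition of filter-corrected integrated lipid droplet intensity per well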
# VLA-4 inh – inhibition in a human VLA-4 binding assay. P13612. VLA-4 expressing cells, ligand binding flow cytometry. inhibition, % (about 7 µM as worked out from the volumes in the protocol). hit rate 0.2% among 330,000. AID 2557; in the data active means inhibition above about 50%
# Target sequence (P13612 whole entry, looked up): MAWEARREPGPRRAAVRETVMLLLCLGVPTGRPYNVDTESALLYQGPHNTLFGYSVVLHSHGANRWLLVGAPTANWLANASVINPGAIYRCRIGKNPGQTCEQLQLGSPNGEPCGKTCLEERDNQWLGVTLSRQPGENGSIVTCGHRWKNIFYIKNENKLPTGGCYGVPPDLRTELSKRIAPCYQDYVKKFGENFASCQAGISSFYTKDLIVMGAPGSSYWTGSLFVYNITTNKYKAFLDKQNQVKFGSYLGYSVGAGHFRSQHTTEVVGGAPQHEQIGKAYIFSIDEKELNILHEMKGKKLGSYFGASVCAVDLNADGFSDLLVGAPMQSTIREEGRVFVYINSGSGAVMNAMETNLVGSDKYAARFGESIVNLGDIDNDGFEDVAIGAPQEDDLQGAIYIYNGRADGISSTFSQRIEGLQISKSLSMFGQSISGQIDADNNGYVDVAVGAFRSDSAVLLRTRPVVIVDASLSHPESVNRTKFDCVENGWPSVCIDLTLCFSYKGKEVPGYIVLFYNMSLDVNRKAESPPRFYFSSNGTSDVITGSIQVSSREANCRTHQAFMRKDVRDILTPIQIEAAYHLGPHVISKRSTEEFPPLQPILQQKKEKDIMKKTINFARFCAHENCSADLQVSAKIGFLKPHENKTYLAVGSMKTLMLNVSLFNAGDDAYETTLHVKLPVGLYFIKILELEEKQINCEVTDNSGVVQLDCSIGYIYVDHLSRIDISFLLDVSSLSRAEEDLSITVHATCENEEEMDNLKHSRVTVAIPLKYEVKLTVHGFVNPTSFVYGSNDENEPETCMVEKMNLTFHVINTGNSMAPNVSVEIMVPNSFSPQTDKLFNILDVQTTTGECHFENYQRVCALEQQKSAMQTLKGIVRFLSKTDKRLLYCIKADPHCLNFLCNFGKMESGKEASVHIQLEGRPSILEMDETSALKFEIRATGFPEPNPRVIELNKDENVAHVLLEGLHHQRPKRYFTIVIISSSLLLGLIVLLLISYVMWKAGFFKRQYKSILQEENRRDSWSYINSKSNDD
# GRK2 aptamer HTS – blocks RNA aptamer binding to human GRK2; P25098; bead flow cytometry, FAM-aptamer displacement from GRK2; inhibition of aptamer binding, % at 10 µM; hit rate 0.59% among 330,000; AID 488847;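 active means inhibition of aptamer binding above 40%, roughly 3 SD of noise, on plates passing a quality check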;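 further: median bead fluorescence of bound FAM aptamer so fluorescent compounds give negative values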
# proCasp3 act – activators of human procaspase-3. P42574. recombinant procaspase-3 D3A, Ac-DEVD-pNA absorbance 405 nm. activation, % at 8.5 µM. hit rate 0.11% among 330,000. AID 463141;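 active means activation above the mean of all tested compounds plus 3 SD, cut at about 21% in these data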;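 further: 0% = DMSO alone and 100% = DMSO wells spiked with extra 5 µM PC-3 D3A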
#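 Assay system – Procaspase-3 D3A mutant · Benchmarks – DMSO low control, extra-enzyme high control · Technique – 405 nm absorbance of p-nitroaniline, reads at 0 and 120 min · Doses – 8.5 µM nominal · Measure – % activation between DMSO and enzyme-spiked controls · Also added – Ac-DEVD-pNA chromogenic peptide substrate · Schedule – 1 h compound preincubation, 2 h substrate hydrolysis at 25 °C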
# GASC-1 inh – inhibitors of human GASC-1 (JMJD2C) demethylase | Q9H3R0 | AID 2099 | GST-JMJD2C(1-420) H3K9me3 demethylation, DELFIA europium | hit rate 0.069% among 330,000 | inhibition, % at 2.35 µM;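 active means more than half of a compound's replicate wells show inhibition beyond 50%, single wells judged on their own value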;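 further: signal counts dimethyl H3K9 product captured on neutravidin plate; 0% = median of DMSO wells and 100% = 0.3 times that DMSO median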
# Lipid drop inh – hepatic lipid droplet formation inhibition, confirmed; inhibition, % at 5.2 µM; shares compounds with Lipid droplet; AML12 mouse hepatocytes, BODIPY lipid droplet imaging; droplets induced with 100 µM oleic acid; hit rate 65% among 870;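 active means inhibition of lipid droplet metric at least 50%, with more than 300 cells in each of four replicates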;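 further: plate controls were DMSO with oleic acid for no effect and 5 µM Triacsin-C for full effect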
# AML12 cytotox – toxic to AML12 mouse hepatocytes in counter-screen | shares compounds with Lipid droplet | DAPI nuclear morphology cytotoxicity imaging; stronger effect = higher value; cells fed 100 µM oleate overnight | z-score at 5 µM | hit rate 3% among 870; in the data active means z-score above about 6.3;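 further: compound exposure lasted overnight at 37 °C before fixation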
# AML12 tox ATP – AML12 hepatocyte cytotoxicity, confirmed; shares compounds with Lipid droplet; AML12 mouse hepatocyte viability, ATP luminescence; cells loaded with 100 µM oleic acid; cytotoxicity, % at 50 µM; 530 tested, under 10 active; AID 463219;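 active means cytotoxicity above 50% in each of four replicates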;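 further: compound exposure lasted overnight at 37 °C before the ATP read; 0% = DMSO-treated cells and 100% = wells with no cells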
# Starred values were filed as active, the others as inactive; . = no result shown.
SMILES,procasp7 counter,Lipid droplet,VLA-4 inh,GRK2 aptamer HTS,proCasp3 act,GASC-1 inh,Lipid drop inh,AML12 cytotox,AML12 tox ATP
Cc1ccc(C(=O)N2CCC(C(=O)NC3CCCCCC3)CC2)cc1,-10,6,-3,1,-9,3,.,.,.
CCC(=O)Nc1ccc(C(=O)CSc2nnc(-c3ccccc3F)n2C2CC2)cc1,3,15,9,0,-8,-9,.,.,.
c1ccc(-c2csc(NNC3=NCCCCC3)n2)cc1,-30,63*,-12,2,-31,16,115*,-0.27,31
COc1ccc(/C=C/C(=O)NCC2COc3ccccc3O2)c(OC)c1 (stereo unspecified),6,65*,-19,0,5,-7,84*,0.48,13
COc1ccc(NC(=O)Nc2cccc3ccccc23)c(OC)c1,-21,56*,18,7,-3,0,83*,-0.24,9
c1ccc2c(c1)nnn1c3ccccc3nc21,11,.,30,0,2,9,.,.,.
CCN(CC)c1ccc(S(=O)(=O)N2CCOCC2)cc1NC(=O)CN1CCc2ccccc2C1,15,-11,-3,3,5,2,.,.,.
CNc1nc(C)c(C(=O)c2ccc(Cl)cc2)s1,8,65*,-5,0,-7,12,22,-0.14,.
CCCCCC(/C=N/Nc1ccc(S(=O)(=O)N2CCOCC2)cc1[N+](=O)[O-])=C\c1ccccc1,6,61*,13,6,-5,8,35,-0.65,.
COc1ccccc1C(C(=O)NC1CCCC1)N(C(=O)c1csnn1)C1CC1 (stereo unspecified),1,-30,9,0,8,-14,.,.,.
CCOc1ccccc1NC(=O)CCCNC(=O)c1ccc(Cl)cc1,5,73*,0,3,8,1,78*,0.086,9
CN(C(=O)C1CCN(S(=O)(=O)c2ccccc2[N+](=O)[O-])CC1)C1CCCCC1,-4,.,5,0,-2,3,.,.,.
CCOc1ccccc1NC(=O)c1cccc(NC(=O)C2CCCC2)c1,2,63*,4,0,7,-2,95*,0.46,4
Clc1cccc(Nc2nc(-c3ccncc3)cs2)c1,-13,91*,6,2,3,-3,58,17*,.
Cc1nnc(SCCCOc2ccccc2)nc1C,6,.,3,0,14,-7,.,.,.
COc1cccc(CNc2nc3ccccc3n2CCN2CCCCC2)c1OC,2,-16,3,0,3,5,.,.,.
COc1ccccc1C(=O)NCCC(=O)N(Cc1ccco1)Cc1cccs1,-15,-32,4,0,-3,-8,.,.,.
Cc1ccc(CN2CCN(c3ccccc3)CC2)o1,-13,75*,1,8,12,30,39,-0.22,.
Cc1cc(NC(=O)CCC(=O)N(CC(C)C)C(C(=O)NC(C)(C)C)c2ccccc2Cl)no1 (stereo unspecified),1,36,-3,0,10,3,.,.,.
Cc1cc(C(=O)N(C)C2CCCCC2)no1,1,0,12,0,-3,4,.,.,.
CCOC(=O)CC(NS(=O)(=O)c1ccc(OC)c(OC)c1)c1cccc([N+](=O)[O-])c1 (stereo unspecified),4,0,-5,0,0,-10,.,.,.
C=CCOc1ccc(C(c2c(C)n(C)n(-c3ccccc3)c2=O)c2c(C)n(C)n(-c3ccccc3)c2=O)cc1,8,.,8,1,-9,-14,.,.,.
O=c1[nH]c(=O)n(Cc2ccccc2)c2nc(-c3ccc(Oc4ccc(F)cc4)c([N+](=O)[O-])c3)n(CCO)c12,0,64*,-24,0,-4,-18,71*,1.1,1
CC(C)C[C@H]1C(=O)N2CCC[C@H]2[C@]2(O)O[C@](NC(=O)[C@@H]3C=C4c5cccc6[nH]c(Br)c(c56)CC4N(C)C3)(C(C)C)C(=O)N12 (stereo partly specified),-4,54*,-15,0,-6,-4,39,-1.6,2
COc1ccc(-c2cc(C(=O)NCCc3ccc(S(N)(=O)=O)cc3)c3ccccc3n2)cc1,5,-4,-19,2,3,-43,.,.,.
SMILES,procasp7 counter,Lipid droplet,VLA-4 inh,GRK2 aptamer HTS,proCasp3 act,GASC-1 inh,Lipid drop inh,AML12 cytotox,AML12 tox ATP
CCN(CC)S(=O)(=O)c1ccc(N2C(=O)CC2(/C=C/c2ccccc2)C(=O)NC2CCCC2)cc1 (stereo unspecified),-2,63*,-3,0,-7,8,74,0.43,.
COc1ccc(CNC(=O)N2CCN(S(=O)(=O)c3ccc(C)cc3C)CC2)cc1,-2,82*,6,2,2,13,79*,-0.25,9
CCCN(CCC)CCCNC(=O)C1CCC(CNS(=O)(=O)c2cccc3nsnc23)CC1 (stereo unspecified),-5,23,-2,0,4,7,.,.,.
Cc1ccccc1OCc1nnc(SCC(=O)Nc2ccc3c(c2)oc2ccccc23)n1C,10,93*,8,3,5,118,40,0.56,.
COc1ccc(C(=O)OC(C)C(=O)Nc2cc(C(F)(F)F)ccc2Cl)c(OC)c1OC (stereo unspecified),5,80*,12,0,1,-23,107*,-0.28,0
COC(=O)[C@@H](NC(=O)O[C@@H]1C(=O)c2ccc(OC)cc2O[C@H]1c1cccc(C(F)(F)F)c1)C(C)C,-27,-4,-14,0,1,8,.,.,.
Cc1nc2ccccc2nc(=O)c1NNc1ccccc1,.,59*,.,.,.,0,59*,2.3,.
CCOC(=O)c1ccc(NC(=O)CSC(=S)N2CCOCC2)cc1,-2,-11,2,0,4,-7,.,.,.
CNC(=O)c1cc(C(=O)c2ccc(Cl)cc2)c(Br)[nH]1,1,-3,8,0,5,9,.,.,.
C=CCn1c(=NC(=O)c2sc3ccccc3c2Cl)sc2cc(S(N)(=O)=O)ccc21,-1,-10,25,0,-4,-14,.,.,.
COc1ccccc1NS(=O)(=O)c1cccc(C(=O)N2CC(C)OC(C)C2)c1 (stereo unspecified),3,.,1,0,17,68,.,.,.
c1ccc(NCc2ccncc2)cc1,2,55*,17,0,2,0,4,0.77,.
COc1cc(NC(=O)c2cccs2)c(OC)cc1NC(=O)CCC(=O)Nc1ccc(C)cc1,8,68*,0,1,6,-7,108*,0.29,15
CCN(CC)S(=O)(=O)c1ccc(S(=O)(=O)N(CC(=O)Nc2ccccc2)Cc2ccco2)cc1,-1,62*,30,0,0,7,96*,-0.42,11
